Common to all, as to format: functional, cell-based
One experiment relates to SK-N-SH. In words: Cytotoxicity against human SK-N-SH cells assessed as growth inhibition after 48 hrs by MTT assay. Summed up: (§1)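 MTT assay in triplicate. Cells were seeded at 10,000 cells/[…] per well in medium with 10% serum and allowed to adhere for 24 h in a humid 5% CO₂ chamber. After 48 h, MTT solution was added and cells were incubated 2 h more. Medium was then removed and DMSO added to dissolve the formazan. IC50 was taken as the concentration giving 50% growth inhibition.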
(In general: Tetrazolium dyes change colour on reduction, which living cells bring about.)

The test system of a further experiment is MDA-MB-231. Briefly: Cytotoxicity against human MDA-MB-231 cells assessed as growth inhibition after 48 hrs by MTT assay. The note with it: MDA-MB-231, 48 h. In short, it runs like this:
as §1

The subject of another experiment is A549. In words: Cytotoxicity against human A549 cells assessed as growth inhibition after 48 hrs by MTT assay. The note with it: A549, 48 h. In short, it runs like this: as §1

Broadly, the IC50 is the concentration at which inhibition is half-maximal. Regarding `COc1ccc2c(c1)CN1CN2Cc2cc(OC)ccc21`, the IC50 with SK-N-SH, in the experiment with MDA-MB-231 and in the experiment with A549 was greater than 100 µM each time.
As to `COc1ccc2c(c1)CN1c3ccc(OC)cc3CN2C1N(C)C`, the IC50 with SK-N-SH, in the experiment with MDA-MB-231 and with A549 was greater than 100 µM throughout.
Take `COc1ccc2c(c1)CN1c3ccc(OC)cc3CN2C1N(C)c1ccc(C)cc1`: the IC50 with SK-N-SH was greater than 100 µM; with MDA-MB-231 it was 10.7 µM; in the experiment on A549, greater than 100 µM.
As for `COc1cc2c(cc1OC)N1Cc3cc(OC)c(OC)cc3N(C2)C1N(C)C`, the IC50 was greater than 100 µM in the experiment on SK-N-SH, 78.1 µM with MDA-MB-231 and greater than 100 µM with A549.
In the case of `COc1cc2c(cc1OC)N1Cc3cc(OC)c(OC)cc3N(C2)C1N(C)c1ccccc1`, the IC50 in the experiment on SK-N-SH was greater than 100 µM; with MDA-MB-231 it was 86.8 µM; in the experiment on A549, greater than 100 µM.
For the molecule `Cc1ccc2c(c1)CN1c3ccc(C)cc3CN2C1N(C)C`, the IC50 is greater than 100 µM with SK-N-SH, 61.8 µM in the experiment on MDA-MB-231 and greater than 100 µM in the experiment on A549.
`Cc1ccc2c(c1)CN1c3ccc(C)cc3CN2C1N(C)c1ccccc1`: the IC50 with SK-N-SH is greater than 100 µM; in the experiment with MDA-MB-231, 72.3 µM; in the experiment with A549 it was greater than 100 µM.
Take `CN(C)C1N2Cc3cc(Br)ccc3N1Cc1cc(Br)ccc12`: the IC50 in the experiment with SK-N-SH, in the experiment on MDA-MB-231 and with A549 was greater than 100 µM each time.
Consider `CN(c1ccccc1)C1N2Cc3cc(Br)ccc3N1Cc1cc(Br)ccc12`, for which the IC50 is greater than 100 µM in the experiment with SK-N-SH, 14.3 µM with MDA-MB-231 and greater than 100 µM in the experiment on A549.
`Cc1ccc(N(C)C2N3Cc4cc(Br)ccc4N2Cc2cc(Br)ccc23)cc1`: the IC50 with SK-N-SH, in the experiment on MDA-MB-231 and in the experiment on A549 was greater than 100 µM each time.
Take `CC(C)c1ccc2c(c1)CN1c3ccc(C(C)C)cc3CN2C1N(C)C`: the IC50 in the experiment on SK-N-SH is greater than 100 µM; with MDA-MB-231 it was 57.5 µM; with A549, greater than 100 µM.
Consider `CN(C)C1N2Cc3ccccc3N1Cc1ccccc12`, for which the IC50 with SK-N-SH, in the experiment on MDA-MB-231 and in the experiment on A549 was greater than 100 µM each time.
On to `Cc1ccc2c(c1)CN1c3ccc(C)cc3CN2C1N1CCCCC1`, for which the IC50 is 12.2 µM in the experiment on SK-N-SH, 82.4 µM in the experiment on MDA-MB-231 and greater than 100 µM in the experiment on A549.
In the case of `Cc1ccc2c(c1)CN1c3ccc(C)cc3CN2C1N1CCOCC1`, the IC50 with SK-N-SH, in the experiment on MDA-MB-231 and in the experiment with A549 was greater than 100 µM each time.
Regarding `Brc1ccc2c(c1)CN1c3ccc(Br)cc3CN2C1N1CCCCC1`, the IC50 in the experiment on SK-N-SH, in the experiment with MDA-MB-231 and in the experiment with A549 was greater than 100 µM in each case.
Turning to `Ic1ccc2c(c1)CN1c3ccc(I)cc3CN2C1N1CCOCC1`, the IC50 with SK-N-SH, with MDA-MB-231 and in the experiment with A549 was greater than 100 µM in each case.
Turning to `Ic1ccc2c(c1)CN1c3ccc(I)cc3CN2C1N1CCCCC1`, the IC50 in the experiment with SK-N-SH, in the experiment with MDA-MB-231 and in the experiment with A549 was greater than 100 µM in each case.
Consider `c1cn(CCOc2ccc3c(c2)CN2CN3Cc3cc(OCCn4ccnc4)ccc32)cn1`, for which the IC50 in the experiment with MDA-MB-231 came to 42.6 µM.
On the same count and under the same terms, then `CN(C)C1N2Cc3cc(OCCn4ccnc4)ccc3N1Cc1cc(OCCn3ccnc3)ccc12`, with greater than 100 µM; and `c1ncn(CCOc2ccc3c(c2)CN2CN3Cc3cc(OCCn4cncn4)ccc32)n1`, with greater than 100 µM.
Regarding `CN(C)C1N2Cc3cc(OCCn4cncn4)ccc3N1Cc1cc(OCCn3cncn3)ccc12`, the IC50 in the experiment on MDA-MB-231 was 40.4 µM.
The same measure, in the same setting: the value for `c1cc2c(cc1OCCN1CCOCC1)CN1CN2Cc2cc(OCCN3CCOCC3)ccc21` was 4.29 µM; that for `CN(C)C1N2Cc3cc(OCCN4CCOCC4)ccc3N1Cc1cc(OCCN3CCOCC3)ccc12` was 4.79 µM; that for `CC(C)(C)OC(=O)N1CCN(CCOc2ccc3c(c2)CN2CN3Cc3cc(OCCN4CCN(C(=O)OC(C)(C)C)CC4)ccc32)CC1` was 5.15 µM.
The same measure, in the same setting: then `c1ccc(-n2nnnc2SCCOc2ccc3c(c2)CN2CN3Cc3cc(OCCSc4nnnn4-c4ccccc4)ccc32)cc1`, with greater than 100 µM.
As to `c1ccc(CC2CCN(CCOc3ccc4c(c3)CN3CN4Cc4cc(OCCN5CCC(Cc6ccccc6)CC5)ccc43)CC2)cc1`, in the experiment with MDA-MB-231, the IC50 worked out at 64.1 µM.
The same measure, in the same setting: then `COc1ccccc1N1CCN(CCOc2ccc3c(c2)CN2CN3Cc3cc(OCCN4CCN(c5ccccc5OC)CC4)ccc32)CC1`, with 5.8 µM.
`Fc1ccc(N2CCN(CCOc3ccc4c(c3)CN3CN4Cc4cc(OCCN5CCN(c6ccc(F)cc6)CC5)ccc43)CC2)cc1`: the IC50 in the experiment with MDA-MB-231 was 4.82 µM.
Same read-out and setting: the value for `Clc1ccc(C(c2ccccc2)N2CCN(CCOc3ccc4c(c3)CN3CN4Cc4cc(OCCN5CCN(C(c6ccccc6)c6ccc(Cl)cc6)CC5)ccc43)CC2)cc1` (racemic) was 57.9 µM.
For the molecule `COc1cccc2c1C(=O)c1c(O)c3c(c(O)c1C2=O)C[C@@](O)(C(=O)CO)C[C@@H]3O[C@H]1C[C@H](N)[C@H](O)[C@H](C)O1` [DOXORUBICIN], the IC50 with SK-N-SH worked out at 8.5 µM; with MDA-MB-231 it was 5.96 µM; with A549 it was 8.05 µM.
